# Source: PubChem BioAssay
# Calls of active or inactive are those of the source.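 The calls were made as follows: active = growth inhibition above 25% in both replicates, a cutoff set 3 SD above the mean; inconclusive = above 25% in only one replicate; inactive = the rest.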
# Test: OD615 S. cerevisiae growth inhibition, permissive medium, pilot counter-assay, permissive growth control for S. cerevisiae lifespan shortening project (AID 705)
# Details: OD615, 24 h, at 10 µM, active compounds read high
# Method in brief: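 System – S. cerevisiae with engineered DeaD lifespan system · Buffer or medium – SC raffinose/galactose permissive medium · Schedule – cells pre-grown 4 h, then 24 h compound exposure, 30 °C humidified · Technique – culture turbidity as optical density at 615 nm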
row,Structure (SMILES),growth inhibition
1,CCCOC(=O)c1ccc(NC(=O)CCC(=O)OCC)cc1,-2.93% (inactive)
2,Cc1ccc(-c2nn(-c3ccccc3)cc2C2SCC(=O)N2Cc2ccccc2)o1 (stereo not given),-17.1% (inactive)
3,CN(C)c1ccc(-c2noc(C3CCN(S(=O)(=O)c4cccc(Cl)c4)CC3)n2)cc1,-5.86% (inactive)
4,COc1cc(OC)c(NC(=O)CS(=O)(=O)Cc2nc(-c3ccc(C)cc3)oc2C)cc1Cl,-22.6% (inactive)
5,COC(=O)c1c(NC(=O)C2CC2)sc2c1CCCC2,4.15% (inactive)
6,C(#Cc1ccccc1)CN1CCN(c2ccccn2)CC1,-7.33% (inactive)
7,CCN1CCN(CC(=O)Nc2cccc(C)c2)C(=O)C1=O,-9.91% (inactive)
8,CN(C)c1ccc(CN(C)C2CCCCC2)cc1,2.59% (inactive)
9,Cc1c(S(=O)(=O)N2CCc3ccccc3C2)c(=O)n(C)c(=O)n1C,-14.9% (inactive)
10,CCOC(=O)C1Cn2c(nc3c(c2=O)C2(CCCC2)Cc2ccccc2-3)S1 (stereo not given),-15.5% (inactive)
11,Cc1cccc(-c2noc(CN(C(=O)c3c(-c4ccccc4Cl)noc3C)C(C)C)n2)c1,-13.9% (inactive)
12,CCOC(=O)c1cc2c(=O)n3ccccc3nc2n(Cc2ccco2)c1=NC(=O)c1cccnc1,-1.49% (inactive)
13,Cc1ccc(C)c(C(=O)Nc2c(C(N)=O)oc3ccccc23)c1,-5.56% (inactive)
14,Clc1ccccc1-c1nnc2sc(-c3ccncc3)nn12,-1.33% (inactive)
15,COC(=O)c1ccc2c(c1)N(Cc1ccccc1F)C(=O)c1ccccc1S2=O (stereo not given),-13.9% (inactive)
